T cruzi inh = T. cruzi replication inhibition; inhibition, % (test concentration not listed); 1.4% of 300,000 active; T. cruzi beta-gal in NIH3T3, luminescence, 90 h;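 active = mean inhibition across valid replicates above about 55%, limit read from the data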;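 note: signal also drops with host cell toxicity which is not excluded here; 0% = plate median of DMSO wells and 100% = zero luminescence signal; higher percent means less beta-gal luminescence so fewer parasites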
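System: mouse NIH/3T3 fibroblasts infected with β-gal-expressing T. cruzi Tulahuen C4 / Input: NIH/3T3 cells, 5,000 per well / Buffer or medium: Low-serum DMEM with 2% FBS / Probe or stimulus: 5000 reporter trypomastigotes per well / Schedule: ≥90 h infection period, 3 h prior cell attachment / Measured by: GalScreen luminescence, 60 min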
CHOP inhibitor = inhibitors of CHOP induction in ER stress response. CHO-K1 CHOP-promoter luciferase, tunicamycin-induced, 15-18 h. inhibition, % at 10 µM. 3.8% of 220,000 active. AID 2732;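 active = compounds that reduced the stress-induced luciferase reporter signal by more than about 70% of percent inhibition, limit read from the data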;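 note: 0% = tunicamycin plus vehicle and 100% = wells without tunicamycin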
Dynein transport = dynein cargo transport inhibition | z-score, hits read low | 3617.4 mouse cells, GR-EGFP nuclear translocation imaging; test concentration mostly 20 µM; stimulated with dexamethasone, 1 µM; stronger effect = lower value | 0.47% of 220,000 active | AID 1381;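 active = plate z-score of nuclear minus cytoplasmic receptor signal below a set negative limit, without overly bright fluorescence or cell loss, cut at about -3.5 in these data, passing the limit was not always enough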;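 note: z-score of nuclear minus cytoplasmic ring GR-EGFP intensity difference per well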
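Buffer or medium: tetracycline-free induction medium containing charcoal-stripped FBS / Reagent: dexamethasone agonist, 1.0 µM final, for 30 min / Technique: automated 10x imaging of fixed Hoechst-stained cells / Times: induction 48 h, compound 1 h, agonist 30 min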
Lmaj promast = Leishmania major promastigote growth inhibition | Leishmania major promastigotes, resazurin fluorescence viability | inhibition, % at 10 µM | 9% of 200,000 active; in the data active = inhibition above about 50%;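 note: promastigotes grown with compound for 44 hours at 28 °C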
XBP1 UPR activ = adaptive UPR (XBP1) activation; CHO-XBP1 luciferase reporter, IRE1-XBP1 UPR activation, luminescence; percent of tunicamycin response, DMSO as zero; 0.33% of 330,000 active; activation, % at 20 µM;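 active = versus positive control, 20 µM dose yields 30% or more activation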;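 note: 100% = tunicamycin at 10 µg/mL and 0% = DMSO only wells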
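Material: CHO cell line with stable XBP1 luciferase reporter; schedule: 16-18 h cell attachment at 37 °C, then 6 h compound exposure; signal: glow luminescence from Steady-Glo reagent; medium: serum-containing F12 medium, 10% FBS; benchmarks: tunicamycin 10 µg/mL and vehicle-only wells; read-out: percent activation relative to tunicamycin reference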
UPR CHOP act = apoptotic UPR (CHOP) activation. CHO-CHOP luciferase reporter, luminescence; percent of tunicamycin response over DMSO baseline. activation, % at 10 µM. 0.34% of 330,000 active. AID 449763;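 active = at 10 µM dose, activation of 40% or more, normalized to positive control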;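 note: 100% = tunicamycin at 10 µg/mL and 0% = DMSO alone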
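Test system: CHO-CHOP cells, stable luciferase reporter of PERK-eIF2a-CHOP signalling | Quantity: 500 CHO-CHOP cells per well | Buffer or medium: F12 plus 10% serum | Compound dosing: 10 µM single point, 0.5% DMSO | Schedule: 6 h compound treatment, 37 °C | Signal: Luciferase luminescence | Control set: Tunicamycin high control, DMSO low control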
* = called active by the depositor; . = no result shown. The full list was thinned out, with hits kept by preference.

SMILES	T cruzi inh	CHOP inhibitor	Dynein transport	Lmaj promast	XBP1 UPR activ	UPR CHOP act
COc1ccc(CCNC(=O)CCC(=O)N2CC(C)Oc3ccccc32)cc1OC (stereo not drawn)	2.5	.	.	.	-4.2	-1.0
COCCNC(=O)C(c1cccs1)N(C(=O)Cn1nnc2ccccc21)c1ccccc1 (stereo not drawn)	-0.5	-6.6	0.382	-3.3	2.8	1.4
O=C(COC(=O)Cc1c[nH]c2ccccc12)Nc1cc(S(=O)(=O)N2CCOCC2)ccc1Cl	.	.	.	.	-0.4	0.2
COc1cc(CNC(C)(C)C)cc(Br)c1OCc1cccs1	22.1	-7.4	0.476	85.5*	-0.4	1.6
CCc1ccc(N(C2C=CS(=O)(=O)C2)S(=O)(=O)c2ccccc2)cc1 (stereo not drawn)	-4.8	7.1	0.776	59.2*	-0.1	1.1
CC(C)(C)c1ccc(/C=N/NC(=S)Nc2cccnc2)cc1	5.6	13.3	0.938	16.6	-4.8	1.3
Cc1cc(C)cc(Oc2ccccc2/C=N\O)c1	-2.5	72.7*	0.251	0.6	-0.1	-0.5
CC(C)COc1ccc(C(=O)OC2CC(C)(C)OCC2CN(C)C)cc1 (stereo not drawn)	17.5	70.6*	-0.413	29.6	1.4	-0.9
CCCN1CCN(CC(=O)Nc2nncs2)CC1	-0.2	.	.	.	-2.5	0.2
O=C1N[C@@H](Cc2ccccc2)C(=O)N2[C@H]1C[C@]1([C@]34C[C@H]5C(=O)N[C@@H](Cc6ccccc6)C(=O)N5[C@H]3N(S(=O)(=O)c3ccccc3)c3ccccc34)c3ccccc3N(S(=O)(=O)c3ccccc3)[C@H]21	6.6	.	.	.	-1.3	-1.6
Cc1sc2ncn(CCn3cnc4sc(C)c(C)c4c3=O)c(=O)c2c1C	0.2	89.8*	-0.391	7.8	4.7	-2.0
COc1cc(-c2nc(-c3ccccc3)c(-c3cc([N+](=O)[O-])ccc3C)[nH]2)cc(OC)c1OC	57.9*	40.3	-0.427	100.0*	-1.4	1.4
CCCCSCCCNC(=O)CCCN1C(=O)c2ccccc2Sc2ncccc21	-1.7	.	.	.	-7.5	2.0
O=C(NCc1ccccc1)C(c1ccccc1)N(Cc1ccc2c(c1)OCO2)C(=O)Cc1cccs1 (stereo not drawn)	25.9	24.9	-0.0254	78.7*	-4.0	-0.7
O=C1CSC(c2ccc(F)c(F)c2)N1c1ccccc1F (stereo not drawn)	-12.2	.	.	.	4.0	1.1
COc1ccc(OCC(O)CNc2ccc(Br)cc2)cc1 (stereo not drawn)	6.8	85.5*	-0.925	1.5	-0.1	-0.3
NC(=O)COC(=O)CCCSc1nc2ccccc2s1	1.4	9.2	-1.32	-7.8	-1.4	-0.2
COC(=O)COc1cc(OCC(=O)OC)c2c(C)c(Cl)c(=O)oc2c1	-8.8	40.2	-0.0426	50.8*	-0.2	2.1
O=C(CN1CCCCCCC1)NC(=O)NC1CCCCC1	7.3	39.8	0.221	57.5*	2.7	3.8
O=C(CSc1nc(=O)n2ccccc2n1)N1CCCCCC1	-6.8	.	.	.	-2.3	3.2
Cn1cc([N+](=O)[O-])c(C(=O)Nc2ccc(-c3nc4ccccc4[nH]3)cc2)n1	-17.0	-42.6	-0.644	5.5	4.1	4.7
CC1CN(S(=O)(=O)c2ccc(C(=O)Nc3nnc(-c4ccccn4)o3)cc2)CC(C)O1 (stereo not drawn)	-3.5	-14.4	0.453	-0.2	-0.5	-1.1
COCCn1c(C)cc(/C=C(\C#N)C(=O)OCC(=O)Nc2ccc(S(N)(=O)=O)cc2)c1C	.	.	.	.	7.0	2.7
CCN(CC)S(=O)(=O)c1cc(NC(=O)c2cc(-c3ccccn3)nc3ccccc23)ccc1C	52.6	38.4	0.125	53.1*	-1.5	0.5
Cc1ccc(-n2c(-c3ccccc3)c[n+]3c2CCc2ccccc2-3)c(C)c1	.	32.1	0.00823	100.5*	6.0	-1.3
SMILES	T cruzi inh	CHOP inhibitor	Dynein transport	Lmaj promast	XBP1 UPR activ	UPR CHOP act
COc1cc(C2SCC(=O)N2Cc2ccccc2)cc(OC)c1OC (stereo not drawn)	-9.4	.	.	.	-3.5	1.3
COc1cc(OC)cc(-c2sc3ccc(OC)cc3c2C#CC2(N)CCCCC2)c1	.	.	.	.	28.4	3.1
CC(=O)c1ccc(NC(=O)N[C@@H](CC(C)C)C(=O)O)cc1	-8.5	72.3*	-0.497	6.5	-3.7	0.5
O=C(NCCN1C(=O)S/C(=C\c2cccc(Cl)c2Cl)C1=O)C1=COCCO1	-0.8	.	.	.	-7.5	7.5
COC(=O)[C@@]12CCCCN1[C@H](c1ccc(-c3cccc(Cl)c3)cc1)[C@@H]1C(=O)N(C)C(=O)[C@@H]12	.	.	.	.	2.5	1.4
CC(C)c1cc(C(C)C)c(S(=O)(=O)N2c3ccccc3[C@@]3(Br)C[C@H]4C(=O)N[C@@H](Cc5ccccc5)C(=O)N4[C@@H]23)c(C(C)C)c1	54.7*	.	.	.	9.8	4.3
CCCCn1c(N)c(N(CCOC)C(=O)COC(=O)CCOc2ccccc2C)c(=O)[nH]c1=O	3.6	.	.	.	-1.9	1.6
O=C(CCn1ccnc1)Nc1cc(Cl)ccc1O	-1.3	.	.	.	-3.5	0.8
Cc1[nH]c(=S)c(C#N)c(-c2ccco2)c1C(=O)N(C)C	-6.1	-13.7	0.917	-6.0	1.2	1.1
COc1cc2nc(SCc3c(C)noc3C)n(CCC3=CCCCC3)c(=O)c2cc1OC	4.4	11.6	-0.725	61.5*	0.9	2.4
CCCCNc1c(-c2ccc(SC3CCCCC3)cc2)nc2ccccn12	71.2*	.	.	.	2.4	16.5
Cc1ccc(S(=O)(=O)c2c(N)n(NC(=O)c3ccco3)c3nc4ccccc4nc23)cc1	12.5	-0.6	-0.426	-7.3	0.8	6.4
COc1ccc(-c2nc(-c3ccccc3)c(-c3cccs3)[nH]2)cc1OC	18.5	20.9	0.216	66.2*	-1.0	-0.2
c1ccc(-c2ccccc2OCCCCN2CCCCCC2)cc1	42.7	0.9	0.372	99.1*	0.6	1.8
CN(C)c1ccc(N2C(=NC(=O)COc3ccccc3)SC3CS(=O)(=O)CC32)cc1 (stereo not drawn)	4.4	.	.	.	0.2	-1.6
O=c1[nH]c(CSc2ncccn2)nc2c1cnn2-c1ccccc1	-4.9	7.2	0.069	54.5*	3.9	0.2
COc1ccc(C2C(C#N)=C(C)NC3=C2C(=O)CC(C)(C)C3)cc1 (stereo not drawn)	3.1	15.9	0.836	0.6	4.2	-2.1
S=C(c1ccc(-c2cc(Cl)ccc2Cl)o1)N1CCOCC1	30.2	70.2*	-0.742	-8.1	0.7	-0.3
COc1ccc(Nc2ccc(N3C(=O)CC(C)C3=O)cc2[N+](=O)[O-])cc1OC (stereo not drawn)	-11.6	-11.5	-1.12	-7.1	0.2	0.9
COc1ccc(C(C(=O)NCCC(C)C)N(CCN2CCOCC2)C(=O)Cn2nnc3ccccc32)c(OC)c1 (stereo not drawn)	1.0	-7.5	-0.764	-1.8	-1.6	0.2
Cc1ccc(C)c2[nH]c(=O)c(C(c3nnnn3C(C)(C)C)N3CC=C(c4ccc(F)cc4)CC3)cc12 (stereo not drawn)	.	35.4	-0.0534	96.6*	.	.
O=P(c1ccccc1)(c1ccccc1)N(c1ccccc1)c1ccccc1	4.1	57.0	-0.539	64.7*	-2.5	1.1

High-throughput results as filed in PubChem.
